# Compounds with a hit are over-represented: about 1.7% of the library has one in this group of screens.
# DNMT1 block = blocks human DNA methyltransferase DNMT1; DNMT1 molecular beacon, Hinp1I cleavage, fluorescence; inhibition (reported as % activation of signal), % at 10 µM; hit rate 0.83% among 360,000; AID 588458; in the data active = inhibition above about 50%
# Scp1 inh = blocks human Scp-1 phosphatase activity | Recombinant Scp1, phosphopeptide, malachite green phosphate absorbance | inhibition, % at 20 µM | hit rate 0.88% among 340,000 | Q9GZU7;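 active = inhibition above about 50% at 20 µM, limit read from the data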;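 also: plate controls were DMSO wells with enzyme for no effect and wells lacking enzyme for full effect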
#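 Assay system: SCP-1 catalytic fragment, aa 76-261 | Buffer or medium: Tris acetate buffer pH 5.5 with MgCl2 and Tween-20 | Compound: One concentration, 20 µM, with 1.0% DMSO | Also added: Phospho 17-mer peptide substrate | Signal: Absorbance at 630 nm | Incubation: 45 min enzyme reaction at room temperature | Measure: % inhibition of SCP-1 phosphate liberation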
# STEP inh = inhibitors of human striatal-enriched phosphatase STEP; P54829; recombinant STEP, OMFP fluorogenic substrate, fluorescence; inhibition, % at 20 µM; hit rate 0.25% among 360,000; AID 588621;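 active = inhibition at 20 µM, scaled per plate between control wells, above about 37%, limit read from the data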;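 also: 0% = DMSO with enzyme and substrate and 100% = substrate only without enzyme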
# Target sequence (P54829 whole entry, looked up): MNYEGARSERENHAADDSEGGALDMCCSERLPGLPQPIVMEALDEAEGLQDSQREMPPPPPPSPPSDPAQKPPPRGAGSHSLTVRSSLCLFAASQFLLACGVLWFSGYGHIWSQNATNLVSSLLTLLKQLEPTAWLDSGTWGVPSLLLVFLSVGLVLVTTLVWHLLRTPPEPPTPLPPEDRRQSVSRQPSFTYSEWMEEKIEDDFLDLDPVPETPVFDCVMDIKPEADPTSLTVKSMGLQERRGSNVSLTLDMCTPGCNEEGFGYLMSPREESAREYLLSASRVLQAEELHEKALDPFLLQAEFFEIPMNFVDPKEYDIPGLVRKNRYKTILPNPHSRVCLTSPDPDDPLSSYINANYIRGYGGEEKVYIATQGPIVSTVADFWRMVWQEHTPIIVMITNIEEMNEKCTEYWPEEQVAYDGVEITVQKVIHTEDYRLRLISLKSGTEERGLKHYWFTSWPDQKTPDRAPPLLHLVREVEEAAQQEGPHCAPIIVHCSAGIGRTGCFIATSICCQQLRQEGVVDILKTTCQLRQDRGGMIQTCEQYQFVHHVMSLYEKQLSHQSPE
#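 Also added – OMFP at 25 µM · Test system – STEP tyrosine phosphatase · Technique – FITC-channel fluorescence of OMFP product · Schedule – 20 min at room temperature, dark · Evaluation – control-normalized % inhibition with plate pattern correction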
# LMPTP inh = blocks human LMPTP phosphatase | hit rate 0.22% among 360,000 | inhibition, % at 20 µM | recombinant LMPTP-A, OMFP fluorogenic substrate, fluorescence intensity | P24666 | AID 651560;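 active = compounds that cut the enzyme signal by at least half of the control window in the single-dose screen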;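 also: plate controls were DMSO wells with enzyme plus substrate for no effect and substrate without enzyme for full effect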
#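 Test system – LMPTP-A phosphatase enzyme · Quantity – 0.625 nM LMPTP-A final · Reagent – OMFP substrate, 400 µM final · Dosing – one test concentration per compound, 20 µM, with 3% DMSO overall · Timing – 50 min enzyme reaction at room temperature, protected from light · Detection – fluorescence intensity · Controls – substrate-only low control, DMSO enzyme-plus-substrate high control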
# SUMO1 PPI mod = alters human SUMO1 binding to SIM partners | SUMO1 binding to a labelled peptide, TR-FRET, 1 h | hit rate 0.33% among 360,000 | inhibition, % at 20 µM; in the data active = inhibition above about 37%
# Target sequence (P63165 whole entry, looked up): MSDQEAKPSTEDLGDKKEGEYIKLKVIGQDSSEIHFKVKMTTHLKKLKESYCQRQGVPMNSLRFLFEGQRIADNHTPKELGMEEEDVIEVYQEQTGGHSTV
# Scp1 confirm = Scp-1 (human) inhibition, single-dose confirmed; shares compounds with Scp1 inh; hit rate 61% among 2,500; inhibition, % at 20 µM; recombinant SCP-1 catalytic domain, phosphate release, malachite green absorbance;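 active = inhibition of at least 30% at 20 µM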;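 also: plate controls were DMSO with enzyme for no effect and buffer wells lacking enzyme for full effect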
# MG interference = colorimetric interference in Scp-1 counter-screen | apparent inhibition (interference), % at 20 µM | AID 540313 | 2,500 tested, under 10 active | Colorimetric interference counterscreen, malachite green absorbance 630 nm | shares compounds with Scp1 inh;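 active = inhibition of at least 30% at 20 µM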;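 also: compounds added after enzyme reaction finished so only phosphate colour detection is probed; plate controls were DMSO wells with completed Scp-1 reaction for no effect and substrate wells lacking enzyme for full effect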
# Scp-1 Tm shift = validation of human Scp-1 inhibitors by thermal shift binding. shares compounds with Scp1 inh. AID 540329. Recombinant SCP1, Sypro Orange thermal shift Tm. hit rate 25% among 1,500. thermal shift relative to vanadate control, % at 40 µM;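 active = substances whose mean melting-temperature shift, as a percentage of the reference inhibitor's shift, reaches about 5.3%, limit read from the data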;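 also: 0% = Tm of DMSO wells and 100% = Tm with sodium orthovanadate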
# DNMT1 interf DR = shows spectral interference in the DNMT1 beacon assay. shares compounds with DNMT1 block. molecular beacon fluorescence, spectral interference counter-screen. IC50, µM. 200 tested, under 10 active
# DNMT1 inh conf = confirmation of human DNMT1 inhibitors. shares compounds with DNMT1 block. DNMT1 molecular beacon HinP1I cleavage, fluorescence. inhibition, % at 10 µM. hit rate 8% among 2,300;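 active = average inhibition of at least 30% in the single-concentration confirmation test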
# DNMT1 interf = shows spectral interference in the DNMT1 beacon assay | shares compounds with DNMT1 block | DNMT1 molecular beacon spectral interference counterscreen, fluorescence 485/520 | activation (fluorescence interference), % at 10 µM | hit rate 1% among 2,300 | AID 602387;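 active = activation of at least 30% at 10 µM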;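 also: DNMT1 catalytic domain with a HinP1I cleavage step and a FAM/dabcyl DNA beacon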
# STEP conf = STEP (human) phosphatase inhibition, single concentration confirmation; recombinant STEP, OMFP fluorogenic substrate, fluorescence; shares compounds with STEP inh; inhibition, % at 20 µM; hit rate 32% among 520;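 also: 0% = enzyme with substrate plus DMSO and 100% = substrate without enzyme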
# * = called active by the depositor; x = no result given. Unless noted, no rule for the calls is given here.
SMILES,DNMT1 block,Scp1 inh,STEP inh,LMPTP inh,SUMO1 PPI mod,Scp1 confirm,MG interference,Scp-1 Tm shift,STEP conf,others
Cc1cccc(C(=O)Nc2ccc(N3CCN(c4ccc(C(F)(F)F)cn4)CC3)nc2)c1,70*,10,77*,50,1,x,x,x,4,DNMT1 inh conf=1;DNMT1 interf=2
N#Cc1ccccc1S(=O)(=O)N1CCN(C(=O)c2cc3c(s2)CCC3)CC1,56*,98*,28,42,10,70*,-13,-17,x,DNMT1 inh conf=4;DNMT1 interf=1
O=C(CNS(=O)(=O)c1ccc(Br)cc1)NCc1cccnc1,2,-5,-3,-1,0,x,x,x,x,
CCN1C(=O)C(=O)N(CC(=O)N(C)CC(=O)Nc2ccccc2Cl)C1=O,0,-1,-1,-1,-2,-5,-11,x,x,
CN(CC(=O)Nc1cccc(F)c1)C(=O)c1cccc(-n2cccc2)c1,91*,77*,0,8,15,61*,-13,6.7*,x,DNMT1 inh conf=13;DNMT1 interf=0
NC(=O)COc1ccc(/C=N\NC(=O)c2ccc(-c3ccccc3)cc2)cc1,41,86*,85*,38,1,56*,-10,-32,2,
NC(=O)c1cc2ccccc2o/c1=N\NC(=O)c1ccccc1O,2,103*,99*,75*,-3,79*,-3,-12,90*,
COc1ccc(-n2nc(C(=O)NCC(=O)Nc3ccccn3)c3ccccc3c2=O)cc1Cl,16,63*,48*,15,4,43*,-9,-5,32*,
O=C(N/N=C/c1cccc([N+](=O)[O-])c1)c1ccc(Br)cc1,20,98*,73*,65*,-7,86*,-8,-2,17*,
O=C(NNC(=O)c1cc2cc3ccccc3nc2s1)c1cccc(Cl)c1,78*,98*,97*,63*,-2,73*,-13,-27,3,DNMT1 inh conf=2;DNMT1 interf=1
COC(=O)c1sc(N2C(=O)C(O)=C(C(=O)c3ccc(C)o3)C2c2cccs2)nc1C (configuration not stated),0,-2,8,11,-6,x,x,x,x,
O=C(NNC(=O)c1cc2cc3ccccc3nc2s1)c1ccc(F)cc1,11,105*,97*,32,-5,68*,-13,-4,4,
O=c1oc(-c2ccccc2)nc2sc3c(c12)CCC3,96*,59*,6,38,1,34*,-18,-20,x,DNMT1 inh conf=4;DNMT1 interf=5
Cc1ccc(CNC(=O)CCS(=O)(=O)c2ccc3c(c2)oc(=O)n3C)cc1,1,-4,1,-1,-7,x,x,x,x,
CN1CCN(C(=O)c2ccc(S(=O)(=O)c3ccc(Br)cc3)cc2)CC1,0,-12,0,1,0,x,x,x,x,
COc1ccc(NC(=O)/C(C#N)=C\c2ccc(OCc3ccc(C(=O)O)cc3)c(OC)c2)cc1,-5,75*,89*,76*,8,62*,-7,-10,5,
COc1cccc2cc(C(=O)NNC(=O)c3ccc(Br)cc3)c(=O)oc12,7,99*,82*,44,-11,55*,-13,0,0,
NS(=O)(=O)c1ccc(NC(=O)c2ccc(-c3ccccc3)cc2)cc1,73*,60*,24,42,-3,66*,-11,14*,x,DNMT1 inh conf=6;DNMT1 interf=-4
CCOC(=O)c1c(NC(=O)COC(=O)c2cnccn2)sc(C(=O)NC)c1C,1,1,2,-1,-1,x,x,x,x,
O=C(O)CCc1ccc(-c2ccccc2)n1CC(=O)O,0,5,0,-1,2,x,x,x,x,
CC(=O)c1ccccc1OCC(O)Cn1ccnc1 (configuration not stated),0,-16,-3,2,2,x,x,x,x,
O=C(N/N=C/c1ccoc1)c1cc(O)cc(O)c1,93*,63*,61*,35,43*,58*,-16,4,98*,DNMT1 interf DR=>99;DNMT1 inh conf=21;DNMT1 interf=-5
CN(Cc1cccs1)C(=O)C1CC(=O)N(Cc2ccccc2)C1 (configuration not stated),-3,-8,-2,-9,-20,x,x,x,x,
C/C(=N\NC(=O)c1ccccc1O)c1ccc(NC(=O)Cc2ccccc2)cc1,0,101*,84*,59*,37,84*,-15,0,79*,
Cc1ccccc1CN1C(=O)C(C)S/C1=N/N=C/c1ccco1 (configuration not stated),-3,-11,2,2,28,x,x,x,x,
SMILES,DNMT1 block,Scp1 inh,STEP inh,LMPTP inh,SUMO1 PPI mod,Scp1 confirm,MG interference,Scp-1 Tm shift,STEP conf,others
N=C1S/C(=C\c2ccc(O)cc2)C(=O)N1c1ccc(F)cc1,20,78*,78*,69*,-4,52*,-13,19*,12*,
Cc1ccc(C(=O)NNC(=O)CSc2nnc3c(n2)[nH]c2ccc(F)cc23)cc1,105*,67*,56*,52*,7,76*,-12,-20,-5,DNMT1 inh conf=5;DNMT1 interf=-1
Cc1ccc(C)c(N(C(=O)CNC(=O)c2ccco2)C(C(=O)NC2CCCC2)c2ccncc2)c1 (configuration not stated),2,-5,-1,0,5,x,x,x,x,
COc1ccccc1Nc1nc(-c2ccc3c(c2)NC(=O)CO3)cs1,-22,1,-1,48,-6,x,x,x,x,
CC(=O)C[C@H](O)CC(=O)[C@@H]1OC(=O)[C@H](C)C/C=C\Cc2ccccc21,8,-8,1,-1,4,x,x,x,x,
COc1nc(Nc2cccc([N+](=O)[O-])c2)nc(OC)n1,5,-7,-1,1,-8,x,x,x,x,
CC(=O)Nc1sc2c(c1C#N)CCN(Cc1ccccc1)C2,1,-5,3,-2,4,x,x,x,x,
CC(C)(C)S(=O)N1Cc2cc(C(=O)NCc3ccc4c(c3)OCO4)nc(-c3cccc(-c4ccccc4)c3)c2[C@@H]1CCO (some centres not stated),-27,x,1,5,7,x,x,x,x,

# Compound activity deposited in PubChem by Sanford-Burnham Center for Chemical Genomics.
